TAAR1 agonist: human TAAR1 agonists, primary screen, Fluo-8 calcium fluorescence, CHO RD-HGA16 cells | Trace amine-associated receptor 1 (Homo sapiens), Q96RJ0 | vehicle wells 0%, saturating PEA agonist 100% | activation, % at 3 µM | actives 0.99% (n = 360,000) | AID 624467, 2012;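 active = activation above the mean activation of all test compounds in the run plus 3 SD, cut at about 38% in these data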
Target sequence (Q96RJ0 whole entry, looked up): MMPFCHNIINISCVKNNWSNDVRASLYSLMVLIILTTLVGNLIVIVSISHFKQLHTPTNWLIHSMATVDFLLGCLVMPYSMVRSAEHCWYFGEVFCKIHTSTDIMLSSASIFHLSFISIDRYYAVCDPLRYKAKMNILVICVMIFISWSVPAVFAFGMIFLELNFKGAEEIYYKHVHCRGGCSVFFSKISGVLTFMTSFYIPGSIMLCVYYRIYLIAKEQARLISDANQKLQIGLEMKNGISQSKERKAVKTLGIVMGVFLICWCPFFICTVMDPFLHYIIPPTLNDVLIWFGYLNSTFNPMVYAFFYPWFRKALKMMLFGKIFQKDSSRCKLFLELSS
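Repeats: no replicates (n 1) | Material: CHO-derived RD-HGA16 cells with stable Gα16 and human TAAR1 | Technique: Kinetic Fluo-8 calcium fluorescence | Schedule: 17-24 h seeding, 75 min 37 °C dye, 30 min RT | Evaluation: % activation from peak over basal fluorescence ratio, DMSO-to-PEA scaled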
OX1R antag-1: antagonists of human orexin 1 receptor (OX1R); Orexin/Hypocretin receptor type 1 (Homo sapiens), O43613; inhibition, % at 6.6 µM; actives 1.8% (n = 330,000); AID 485270, 2010; OX1R-expressing cells, FRET antagonist read-out; in the data active = inhibition mostly above about 38%, no sharp cut-off; inactive = mostly below about 40%;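 also: 0% = agonist challenge alone and 100% = reference antagonist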
OX1R antag-2: OX1R (HCRTR1) antagonists, primary screen, fluorescence, CHO/OX1R cells, Fluo-8 calcium, orexin A; actives 0.43% (n = 330,000); inhibition, % at 5 µM; Orexin/Hypocretin receptor type 1 (Homo sapiens), O43613; Fluo-8 calcium fluorescence;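 active = inhibition above its plate's threshold, mean inhibition of all tested compounds on the plate plus 3 SD, cut at about 37% in these data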;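 also: 0% = orexin A challenge wells and 100% = SB-334867-A antagonist wells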
CHO parental Ca: ATP-evoked calcium signal inhibitors, parental CHO, primary screen, counter-screen for OX1R antagonist project, cell-based, fluorescence, Fluo-8 calcium dye; parental CHO-K1, ATP-induced calcium, Fluo-8 fluorescence; inhibition, % at 5.6 µM; actives 0.63% (n = 330,000); AID 463079, 2010;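 active = inhibition above that plate's mean sample inhibition plus 3 SD, cut at about 26% in these data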;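 also: 0% = ATP-challenged DMSO wells and 100% = DMSO wells without ATP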
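Material: Parental CHO cells | Reagent: ATP | Compound dosing: Single nominal dose of 5.6 µM per compound | Detection: Intracellular calcium via Fluo-8 no-wash fluorescent dye | Read-out: % inhibition of ATP-induced calcium mobilization | Benchmarks: Low control ATP plus DMSO, high control DMSO only | Replicates: Singlicate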
GPR7 antag: GPR7 receptor antagonists, primary screen, cell-based, fluorescence, single concentration. GPR7-expressing cells, fluorescence antagonist assay. Neuropeptides B/W receptor type 1 (Homo sapiens), P48145. inhibition, % at 4.4 µM. actives 1.1% (n = 290,000); in the data active = inhibition above about 16%, passing the limit was not always enough;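 also: cells stimulated with the agonist NPW; 0% = agonist with vehicle and 100% = vehicle without agonist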
Target sequence (P48145 whole entry, looked up): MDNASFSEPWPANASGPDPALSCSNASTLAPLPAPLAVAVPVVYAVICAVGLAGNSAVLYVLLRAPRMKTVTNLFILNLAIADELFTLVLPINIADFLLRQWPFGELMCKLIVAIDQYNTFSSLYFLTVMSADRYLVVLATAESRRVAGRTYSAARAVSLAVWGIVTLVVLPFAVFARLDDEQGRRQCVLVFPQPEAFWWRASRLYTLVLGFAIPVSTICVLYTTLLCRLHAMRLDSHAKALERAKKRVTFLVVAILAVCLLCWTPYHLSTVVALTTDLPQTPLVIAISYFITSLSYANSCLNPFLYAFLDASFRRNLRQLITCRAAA
TAAR1 antagonist: human TAAR1 antagonists, primary screen, Fluo-8 calcium fluorescence, CHO RD-HGA16 cells | actives 1.5% (n = 360,000) | Trace amine-associated receptor 1 (Homo sapiens), Q96RJ0 | antagonist | inhibition, % at 3 µM | AID 624466, 2012;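 active = inhibition above a per-plate cutoff, the mean inhibition of test compounds on that plate plus 3 SD, cut at about 49% in these data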;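 also: 0% = DMSO plus EC80 beta-PEA response and 100% = DMSO alone without agonist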
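Test system: CHO RD-HGA16 cells bearing hTAAR1 | Reagent: β-PEA, EC80 | Compound dosing: 3 µM, single point | Schedule: Dye loading 75 min at 37 °C, then 30 min room temperature | Signal: Calcium fluorescence with Fluo-8 | Evaluation: Percent inhibition of PEA-evoked calcium signal, max/basal emission ratio | Control set: DMSO-only wells and EC80 β-PEA-stimulated wells | Repeats: Singlicate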
TAAR1 nonsel count: nonselective antagonists in TAAR1 counter-screen cells, counter-screen for hTAAR1 antagonist project, cell-based, fluorescence, calcium | counterscreen cell line, antagonist mode | shares compounds with TAAR1 antagonist | AID 651780, 2012 | actives 77% (n = 2,400) | inhibition, % at 3 µM; in the data active = inhibition above about 22%;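 also: CHO-Ga16 host cells stimulated with ATP at an EC80 level; 0% = agonist EC80 plus vehicle and 100% = vehicle without agonist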
TAAR1 ant conf: human TAAR1 antagonists, retest of hits, confirmation, cell-based, fluorescence; actives 40% (n = 2,400); TAAR1-expressing cells, fluorescence antagonist read-out; inhibition, % at 3 µM; AID 651785, 2012; shares compounds with TAAR1 antagonist; in the data active = inhibition above about 49%;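 also: CHO-Ga16 host cells challenged with agonist PEA near its EC80; 0% = agonist at EC80 plus vehicle and 100% = vehicle with no agonist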
Ga16 nonsel ag: calcium activation in Ga16-expressing cells, counter-screen for TAAR1 antagonist project, cell-based, fluorescence. actives 18% (n = 2,400). agonist counterscreen. activation, % at 3 µM. shares compounds with TAAR1 antagonist; in the data active = activation above about 12%;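 also: 0% = vehicle wells and 100% = saturating stimulus response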
TAAR1 ag counter: TAAR1 activation by candidate antagonists – cell-based, fluorescence, counter-screen for TAAR1 antagonist project; shares compounds with TAAR1 antagonist; hTAAR1 cell line, agonist mode; actives 2% (n = 2,400); activation, % at 3 µM; AID 651955, 2012; in the data active = activation above about 37%;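 also: CHO cells stably expressing TAAR1 with calcium dye readout; 0% = DMSO vehicle and 100% = full agonist response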
The depositor's hits bear a star; x = no result given; ! = not active in a repeat. An excerpt weighted towards active compounds, which were near 4.6% of everything screened.

SMILES	TAAR1 agonist	OX1R antag-1	OX1R antag-2	CHO parental Ca	GPR7 antag	TAAR1 antagonist	TAAR1 nonsel count	TAAR1 ant conf	Ga16 nonsel ag	TAAR1 ag counter
O=C(N/N=C\c1cccc(F)c1)c1ccc(-c2ccccc2)cc1	-1	x	x	x	-20	57*	-5	29	0	-2
CN(C(=S)NC(=O)C1CCCC1)c1ccccc1	-1	x	x	x	x	-10	x	x	x	x
Cc1cc2c(c(=O)o1)[C@@]1(C(=O)Nc3ccccc31)C1=C(CCCC1=O)O2	1	x	x	x	x	-8	x	x	x	x
COC(=O)C1=C(C)N=C2SC(C#N)=C(N)N2C1c1ccc(OCc2ccccc2)cc1 (configuration not stated)	12	24	-2	-12	-7	18	x	x	x	x
CCOC(=O)C1(Cc2ccccc2)CCN(Cc2cccc(OC)c2O)CC1	7	12	-14	-24	-7	-22	x	x	x	x
COc1ccc(C(=O)c2cnc3ccccc3c2-c2ccccc2)cc1	11	41	-27	-27	-11	57*	21	44	4	0
CC(=O)c1cccc(NC(=O)c2cc(-c3ccco3)nc3ccccc23)c1	13	16	-19	-15	0	63*	31*	50*	7	7
CC(C)C[C@H]1CNC(=O)C(=O)N1CC1CCN(CCC(C)c2ccccc2)CC1 (some centres not stated)	2	x	x	x	x	-4	x	x	x	x
C[C@H](NC(=O)c1nc[nH]c1C(=O)NCC(=O)OCc1ccccc1)c1ccccc1	17	32	-26	-12	-2	64*	32*	50*	8	9
COc1ccc(CNC(=O)CN(Cc2ccc(C)cc2)S(=O)(=O)c2ccc(Cl)cc2)cc1	13	12	-10	-4	-18	59*	38*	36	6	6
COc1ccccc1NC(=O)Nc1ccc(NC(=O)c2ccccc2O)cc1	12	-3	-8	-15	5	61*	39*	46	7	5
COc1cc(/C=N/NC(=O)c2cccnc2)ccc1OC(=O)c1ccc2c(c1)OCO2	20	26	-11	-18	-8	54*	26*	29	9	17
COc1ccc(NC(C)=O)cc1NC(C)C(=O)Nc1ccc(S(=O)(=O)N2CCCCC2)cc1 (configuration not stated)	12	3	-21	-4	x	101*	7	-1	8	7
OC[C@@H]1CN(Cc2ccc(F)cc2)C[C@H](n2cnc3c(NCc4ccc(F)cc4)ncnc32)O1	13	x	x	x	x	10	x	x	x	x
Cc1nnc(NC(=O)c2sc3ccccc3c2Cl)s1	10	36	-27	-1	12	-1	x	x	x	x
Cc1nc(C)c(-c2csc(Nc3ccc(Cl)cn3)n2)s1	-2	x	x	x	x	-53	x	x	x	x
N#CCc1ccccc1C(=O)OCC(=O)N(Cc1ccccc1)Cc1ccccc1	14	0	5	0	x	64*	29*	51*	6	4
C[C@H](CO)N1C[C@H](C)[C@@H](CN(C)C(=O)Cc2cccnc2)Oc2ncc(C#CCc3ccccc3)cc2C1=O	1	x	x	x	x	0	x	x	x	x
COc1ccc(CNC(=O)COc2cc3c(c4oc(=O)cc(C)c24)CCC(C)(C)O3)cc1OC	0	42*	-17	-9	9	62*	23*	31	4	4
O=c1c2ccccc2nc(COc2ccccc2)n1/N=C/c1ccc(O)c(O)c1	10	3	-22	-13	-13	68*	20	35	7	4
O=c1c2ccccc2sn1-c1ccc(S(=O)(=O)N2CCCCC2)cc1	4	1	-2	0	3	0	x	x	x	x
COC(=O)C1CCN(C2CN(Cc3ccc([N+](=O)[O-])cc3)S(=O)(=O)C2)CC1 (configuration not stated)	1	x	x	x	x	-12	x	x	x	x
O=C(Nc1cccc(-c2cnc3ccccc3n2)c1)c1cccc(NC(=O)c2ccco2)c1	19	49*	6	-5	-6	74*	39*	63*	12*	10
COc1ccc(CCN(Cc2ccccn2)C(=S)Nc2ccccc2F)cc1OC	1	32	-20	-5	2	-15	x	x	x	x
CCN1CCN(S(=O)(=O)c2cc(OCC(=O)NC3CCCCC3)c(C)cc2Cl)CC1	13	6	-19	-3	10	0	x	x	x	x
SMILES	TAAR1 agonist	OX1R antag-1	OX1R antag-2	CHO parental Ca	GPR7 antag	TAAR1 antagonist	TAAR1 nonsel count	TAAR1 ant conf	Ga16 nonsel ag	TAAR1 ag counter
CCc1cccc(NC(=O)CCc2nc(-c3cccs3)no2)c1	3	23	-14	6	-1	-2	x	x	x	x
O=C(Nc1cccc(S(=O)(=O)N2CCCCCC2)c1)c1cncc(Br)c1	10	9	-35	-22	x	61*	37*	53*	11	15
COc1ccc(CN2C(=O)NC3(CCOc4ccccc43)C2=O)cc1F (configuration not stated)	10	12	-27	-4	18	9	x	x	x	x
O=C(COC(=O)/C=C/c1cn(-c2ccccc2)nc1-c1ccc2c(c1)OCCO2)NC1CCS(=O)(=O)C1 (configuration not stated)	14	19	27	20	-6	87*	40*	55*	8	7
O=C(CC1C(=O)NCCN1CC1CCCCC1)NCc1ccc(F)cc1 (configuration not stated)	0	5	-16	-22	-1	5	x	x	x	x
COc1ccc2[nH]c(C(=O)N/N=C/c3ccc(O)cc3O)cc2c1	-1	x	x	x	14	28	x	x	x	x
COc1ccc(-c2c(C#Cc3ccsc3)c3cc(-c4ccc(C(N)=O)cc4)ccc3n2C)cc1	5	9	-20	-10	x	102*	12	90*	0	0

Compound activity as filed in PubChem BioAssay.
